# Measured values of several laboratories.
# Compare with care: the assays were run in different laboratories.
# XDH: Xanthine dehydrogenase/oxidase (XDH, Bos taurus, UniProt P80457)
# SPHK2: Sphingosine kinase 2 (SPHK2, Homo sapiens, UniProt Q9NRA0)
# SIRT1: NAD-dependent protein deacetylase sirtuin-1 (SIRT1, Homo sapiens, UniProt Q96EB6)
# SLC7A5: Large neutral amino acids transporter small subunit 1 (SLC7A5, Homo sapiens, UniProt Q01650)
# Adra1b: Alpha-1B adrenergic receptor (Adra1b, Rattus norvegicus, UniProt P15823)
# STAT5B SH2: Signal transducer and activator of transcription 5B, SH2 (STAT5B, Homo sapiens, UniProt P51692)
target,read-out,mode,method,tested at,inhibition [%],SMILES
XDH,enzyme activity,inhibitor,absorbance,100 µg/mL,7.3,OCCc1ccc(O)c(O)c1
SPHK2,enzyme activity,inhibitor,,10 µM,-12,CS(=O)(=O)Nc1cccc(-c2csc(NC(=O)CSc3nc4nccnc4c(=O)n3CCc3ccccc3)n2)c1
SPHK2,enzyme activity,inhibitor,radiometric,0.3 µM,63,CCc1ccc(CCc2ccc(-c3noc([C@@H]4CCCN4C(=N)N)n3)cc2C(F)(F)F)cc1
XDH,enzyme activity,inhibitor,absorbance,100 µg/mL,7.9,OCCc1ccc(O)cc1
SPHK2,enzyme activity,inhibitor,radiometric,0.3 µM,45,COc1ccc(CCc2ccc(-c3noc([C@@H]4CCCN4C(=N)N)n3)cc2C(F)(F)F)cc1
SIRT1,enzyme activity,inhibitor,fluorescence,200 µM,23,Cc1ccc(S(=O)(=O)n2cc(CCC3CC(=O)c4cc(Cl)cc(Br)c4O3)c3ccccc32)cc1 (centres unmarked)
XDH,enzyme activity,inhibitor,absorbance,200 µg/mL,50,O=C1C=C(c2ccc(O)c(O)c2)CO1
SIRT1,enzyme activity,inhibitor,,1 µM,30,CCCCCCCCCCCCNC(=S)NCCCC[C@H](NC(=O)OCc1ccccc1)C(=O)N[C@@H](Cc1c[nH]c2ccccc12)C(=O)N[C@@H](CCNC(=N)N)C(N)=O
SIRT1,enzyme activity,inhibitor,,30 µM,89,Cn1c(CNC(=S)NCCCC[C@H](NS(=O)(=O)c2cccc(F)c2)C(=O)N[C@@H](Cc2c[nH]c3ccccc23)C(=O)NC2CCC2)n[nH]c1=S
SLC7A5,transporter uptake,inhibitor,radiometric,200 µM,38,N[C@@H](CCCCNC(=O)c1ccccc1)C(=O)O
XDH,enzyme activity,inhibitor,absorbance,100 µg/mL,14.7,O=C(O)c1ccc(O)cc1
Adra1b,ligand displacement,,radioligand,10 µM,7,Ic1cccc2cnccc12
XDH,enzyme activity,inhibitor,absorbance,100 µg/mL,8.1,O=Cc1c[nH]c2ccccc12
SPHK2,enzyme activity,inhibitor,radiometric,0.3 µM,56,[H]/N=C(/N)N1CCC[C@H]1c1nc(-c2ccc(OCCC=CCCC)c(C(F)(F)F)c2)no1
SLC7A5,transporter uptake,inhibitor,radiometric,200 µM,54,NC(CCCNC(=O)c1ccccc1)C(=O)O (centres unmarked)
SPHK2,enzyme activity,inhibitor,radiometric,0.3 µM,68,[H]/N=C(\N)N1CCC[C@H]1c1nc(-c2ccc(OCCC=Cc3ccc(C(F)(F)F)cc3)c(C(F)(F)F)c2)no1
SIRT1,enzyme activity,inhibitor,fluorescence,200 µM,4.7,CCCCCC1CC(=O)c2cc([N+](=O)[O-])ccc2O1 (centres unmarked)
SIRT1,enzyme activity,inhibitor,,100 µM,16,CCOCCOCCOCCNC(=S)NCCCC[C@H](NS(C)(=O)=O)C(=O)N[C@H](C)C(=O)N[C@@H](CCCNC(=N)N)C(N)=O
Adra1b,ligand displacement,,radioligand,10 µM,13,O=C(Nc1ccc(S(=O)(=O)N2CCC(Cl)CC2)cc1)c1ccc([N+](=O)[O-])o1
SIRT1,enzyme activity,inhibitor,fluorescence,200 µM,0.4,CCCCCC1CC(=O)c2cc(F)cc(F)c2O1 (centres unmarked)
SLC7A5,transporter uptake,inhibitor,radiometric,200 µM,-1,N[C@@H](CO)C(=O)O
SIRT1,enzyme activity,inhibitor,,100 µM,10,CCCCCCCCCCCCCC(=O)NNCCC[C@H](NC(=O)OCc1ccccc1)C(=O)N[C@@H](Cc1c[nH]c2ccccc12)C(=O)NC(C)C
"Procathepsin L (CTSL, Homo sapiens, UniProt P07711)",enzyme activity,inhibitor,fluorescence,20 µM,93,CSSc1ccccc1C(=O)O
STAT5B SH2,ligand displacement,,FP,100 µM,-1,CC(C)(C)C(=O)OCOP(=O)(Cc1ccccc1CP(=O)(OCOC(=O)C(C)(C)C)OCOC(=O)C(C)(C)C)OCOC(=O)C(C)(C)C
XDH,enzyme activity,inhibitor,absorbance,200 µg/mL,43.3,O=C(CO)c1ccc(O)c(O)c1
SPHK2,enzyme activity,inhibitor,,10 µM,< 20,CC(C)CCn1c(SCC(=O)Nc2ccccc2C(F)(F)F)nc2nccnc2c1=O
SIRT1,enzyme activity,inhibitor,fluorescence,200 µM,2.8,CC(C)C1CC(=O)c2cc(Cl)cc(Br)c2O1 (centres unmarked)
SIRT1,enzyme activity,inhibitor,,1 µM,> 95,CCCCNC(=S)NCCCC[C@H](NS(=O)(=O)c1cccc(F)c1)C(=O)N[C@@H](Cc1c[nH]c2ccccc12)C(=O)NC1CCC1
SLC7A5,transporter uptake,inhibitor,radiometric,200 µM,85,N[C@@H](Cc1cccc(C(=O)Oc2ccccc2)c1)C(=O)O
SIRT1,enzyme activity,inhibitor,,10 µM,71,CCCCCCCCNC(=S)NCCCC[C@H](NS(C)(=O)=O)C(=O)N[C@H](C)C(=O)N[C@@H](CCCNC(=N)N)C(N)=O
SLC7A5,transporter uptake,inhibitor,radiometric,200 µM,16,NC(COC(=O)c1ccccc1)C(=O)O (centres unmarked)
SIRT1,enzyme activity,inhibitor,,1 µM,76,CCCCCCCCCCCCNC(=S)NCCCC[C@H](NC(=O)OCc1ccccc1)C(=O)N[C@@H](Cc1c[nH]c2ccccc12)C(=O)N[C@@H](CCCCNC(=N)N)C(N)=O
SIRT1,enzyme activity,inhibitor,fluorescence,200 µM,10.3,CCCCCC1CC(=O)c2cc(OC)ccc2O1 (centres unmarked)
SPHK2,enzyme activity,inhibitor,radiometric,0.3 µM,75,[H]/N=C(\N)N1CCC[C@H]1c1nc(-c2ccc(OCC=Cc3ccc(C(F)(F)F)cc3)c(C(F)(F)F)c2)no1
SIRT1,enzyme activity,inhibitor,fluorescence,200 µM,-5.2,CCCCCC1CCc2cc(Cl)cc(Br)c2O1 (centres unmarked)
SIRT1,enzyme activity,inhibitor,,30 µM,49,O=C(NC1CCC1)[C@H](Cc1c[nH]c2ccccc12)NC(=O)[C@H](CCCCNC(=S)NCc1cc(O)no1)NS(=O)(=O)c1cccc(F)c1
XDH,enzyme activity,inhibitor,absorbance,100 µg/mL,9.5,O=C(O)c1ccc(O)c(O)c1
SIRT1,enzyme activity,inhibitor,fluorescence,200 µM,6.2,CCCCCC1CC(=O)c2cc(Cl)cc(Br)c2O1 (centres unmarked)
SPHK2,enzyme activity,inhibitor,radiometric,0.3 µM,57,[H]/N=C(\N)N1CCC[C@H]1c1nc(-c2ccc(OCC=Cc3ccc(F)cc3)c(C(F)(F)F)c2)no1
SIRT1,enzyme activity,inhibitor,,1 µM,25,CCCCCCCCCCCCNC(=S)NCCCC[C@H](NC(=O)OCc1ccccc1)C(=O)N[C@@H](CCCCN)C(=O)N[C@@H](CCCNC(=N)N)C(N)=O
STAT5B SH2,ligand displacement,,FP,100 µM,39,O=C(O)Cc1ccccc1OP(=O)(O)O
XDH,enzyme activity,inhibitor,absorbance,25 µg/mL,97,Oc1ncnc2[nH]ncc12
SIRT1,enzyme activity,inhibitor,,1 µM,61,CCCCCCCCCCCCNC(=S)NCCCC[C@H](NC(=O)OCc1ccccc1)C(=O)N[C@@H](C)C(=O)N[C@@H](CCCNC(=N)N)C(N)=O
SPHK2,enzyme activity,inhibitor,radiometric,0.3 µM,25,N=C(N)N1CCC[C@H]1c1nc(-c2ccc(CCC3CCCC3)c(C(F)(F)F)c2)no1
SIRT1,enzyme activity,inhibitor,,100 µM,12,CCOCCOCCNC(=S)NCCCC[C@H](NS(C)(=O)=O)C(=O)N[C@H](C)C(=O)N[C@@H](CCCNC(=N)N)C(N)=O
SPHK2,enzyme activity,inhibitor,radiometric,0.3 µM,59,N=C(N)N1CCC[C@H]1c1nc(-c2ccc(CCc3ccc(C(F)(F)F)cc3)c(C(F)(F)F)c2)no1
SIRT1,enzyme activity,inhibitor,fluorescence,200 µM,6.4,CCCC1CC(=O)c2cc(Cl)cc(Br)c2O1 (centres unmarked)
